In ChEMBL document CHEMBL1130427, “Phenylimidazolidin-2-one derivatives as selective 5-HT3 receptor antagonists and refinement of the pharmacophore model for 5-HT3 receptor binding” (J Med Chem, 1997):
Calls of active or inactive are those of the source.

How the values were obtained:
[1] = target: T1, Serotonin 3 (5-HT3) receptor (Rattus norvegicus) (UniProt P35563+Q9JJ16); assay: Antagonist activity ([…]) for the Bezold Jarisch reflex evoked by 30 ug/Kg of 5-HT in ethylurethane anesthetized rats (i.v.); assay type: functional
[2] = target: T1, Serotonin 3 (5-HT3) receptor (Rattus norvegicus); assay: Inhibition of the Bezold Jarisch reflex evoked by 30 ug/Kg of 5-HT; Weak activity.; assay type: functional
[3] = target: T2, Serotonin 3 (5-HT3) receptor (Rattus norvegicus, UniProt P35563+Q9JJ16); assay: In vitro affinity for 5-hydroxytryptamine 3 (5-HT3) receptor by displacement of [3H]BRL-43694 from rat entorhinal cortex
T2 sequence (P35563 whole entry): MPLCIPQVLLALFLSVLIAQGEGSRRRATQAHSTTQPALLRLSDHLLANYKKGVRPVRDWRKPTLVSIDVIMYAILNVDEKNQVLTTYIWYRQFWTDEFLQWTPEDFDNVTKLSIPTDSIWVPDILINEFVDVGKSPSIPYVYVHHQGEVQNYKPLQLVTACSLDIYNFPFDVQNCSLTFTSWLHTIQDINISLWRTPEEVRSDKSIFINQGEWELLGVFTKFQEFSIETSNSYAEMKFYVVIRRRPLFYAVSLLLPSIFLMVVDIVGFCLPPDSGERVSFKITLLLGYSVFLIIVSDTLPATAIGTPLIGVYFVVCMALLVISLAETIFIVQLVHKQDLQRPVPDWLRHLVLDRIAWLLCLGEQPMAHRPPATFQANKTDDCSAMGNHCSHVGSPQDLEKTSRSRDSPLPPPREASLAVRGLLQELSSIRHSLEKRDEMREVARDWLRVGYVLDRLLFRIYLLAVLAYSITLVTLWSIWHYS
T2 sequence (Q9JJ16 whole entry): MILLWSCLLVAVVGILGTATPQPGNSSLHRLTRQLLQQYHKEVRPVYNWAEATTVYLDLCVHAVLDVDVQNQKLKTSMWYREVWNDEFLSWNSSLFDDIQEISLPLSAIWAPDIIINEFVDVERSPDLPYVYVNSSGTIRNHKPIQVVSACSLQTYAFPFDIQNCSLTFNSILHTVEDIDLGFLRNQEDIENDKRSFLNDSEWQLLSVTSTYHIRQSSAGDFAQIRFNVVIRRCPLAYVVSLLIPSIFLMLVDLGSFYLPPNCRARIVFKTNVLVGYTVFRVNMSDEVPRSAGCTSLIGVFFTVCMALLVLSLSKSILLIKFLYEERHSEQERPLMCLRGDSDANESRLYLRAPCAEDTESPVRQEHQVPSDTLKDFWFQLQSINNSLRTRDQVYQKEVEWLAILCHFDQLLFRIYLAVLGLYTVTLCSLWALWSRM
Outline: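 Each displacement curve has 10 concentrations in triplicate; Ki averaged from at least three curves (±SEM) using the Ligand program.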

[4] = target: T1, Serotonin 3 (5-HT3) receptor (Rattus norvegicus); assay: (§1) Inhibition of the Bezold Jarisch reflex evoked by 30 ug/Kg of 5-HT.; assay type: functional
Outline: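 Rats anesthetized with ethylurethane, 1.25 g/kg ip. Bezold–Jarisch reflex evoked by 5-HT 30 μg/kg iv. The rapid, transient fall in heart rate was quantified without and with antagonist.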

Rattus norvegicus = assay: Antagonist activity (100 ug/kg) for the Bezold Jarisch reflex evoked by 30(ug/Kg) of 5-HT receptor in ethylurethane anesthetized rats i.v.; assay type: functional
[5] = target: T1, Serotonin 3 (5-HT3) receptor (Rattus norvegicus); assay: as §1; assay type: functional; remark: listed apart in the source
[6] = target: T3, 5-hydroxytryptamine receptor 3A (Rattus norvegicus) (UniProt P35563); assay: Antagonist activity (100 ug/kg) for the Bezold Jarisch reflex evoked by 30 (ug/Kg) of 5-hydroxytryptamine 3 receptor in ethylurethane anesthetized rats i.v.; assay type: functional
T3 sequence (whole entry): T2 sequence (P35563 whole entry)

Compound	inhibition [1] [%]	ID50 [2]	Ki [3] [nM]	ID50 [4] [mg/kg]	Inhibition (Rattus norvegicus) [%]	ID50 [5] [mg/kg]	inhibition [6] [%]
CN1C2CCC1CC(N1CCN(c3cccc(Cl)c3)C1=O)C2 (stereo in doubt; 33) [listing 1 of 2 here]	27	Partially active					
CSc1cccc(N2CCN(C3CN4CCC3CC4)C2=O)c1 (centres undefined)	28	Partially active	6				
CC[n+]1c[nH]c(C)c1CN1CCN(c2ccccc2)C1=O	38	Partially active	67				
COc1cccc(N2CCN(Cc3nc[nH]c3C)C2=O)c1	92		3.6	0.0154			
O=C1N(c2cccc([N+](=O)[O-])c2)CCN1C1CN2CCC1CC2 (centres undefined)	5	Partially active	10				
CCn1cnc(CN2CCN(c3ccccc3)C2=O)c1C	21	Partially active	85				
Cc1nccn1CC1CCc2c(c3ccccc3n2C)C1=O (centres undefined)				0.00225			
CN1C2CCCC1CC(N1CCN(c3cccc(Cl)c3)C1=O)C2 (stereo in doubt; 37) [listing 1 of 2 here]			250				
O=C1N(c2cccc(Br)c2)CCN1C1CN2CCC1CC2 (centres undefined)	77.7	Partially active	3				
N#Cc1cccc(N2CCN(C3CN4CCC3CC4)C2=O)c1 (centres undefined)	43	Partially active	30				
Cc1c(CN2CCN(c3ccccc3)C2=O)ncn1C	77		8.5	0.0285			
Cc1[nH]cnc1CN1CCN(c2cccc(C#N)c2)C1=O	88		2.7	0.0322			
O=C1N(c2cccc(Cl)c2)CCN1C1CN2CCC1CC2 (centres undefined)			2		60	0.0799	
O=C1N(c2ccccc2)CCN1C1CN2CCC1CC2 (centres undefined)	71		8	0.0671			
Cc1cccc(N2CCN(Cc3nc[nH]c3C)C2=O)c1	86		0.93	0.0031			
O=C1N(c2cccc(C(F)(F)F)c2)CCN1C1CN2CCC1CC2 (centres undefined)	14	Partially active	98				
CN1C2CCCC1CC(N1CCN(c3cccc(Cl)c3)C1=O)C2 (stereo in doubt; 38) [listing 1 of 2 here]	21	Partially active					
CN1C2CCCC1CC(NC(=O)c1nn(C)c3ccccc13)C2 (centres undefined)	95			0.00088			
Cc1[nH]c[n+](C)c1CN1CCN(c2ccccc2)C1=O	45	Partially active	55				
Cc1[nH]cnc1CN1CCN(c2cccc(Br)c2)C1=O	89		0.62	0.0065			
COc1ccc(Cl)cc1N1CCN(C2CC3CCCC(C2)N3C)C1=O (centres undefined)	5	Partially active	> 10000				
CN1C2CCC1CC(N1CCN(c3cccc(Cl)c3)C1=O)C2 (stereo in doubt; 34) [listing 1 of 2 here]			> 10000				
COc1cccc(N2CCN(C3CN4CCC3CC4)C2=O)c1 (centres undefined)		Partially active	6		37		
Cc1[nH]cnc1CN1CCN(c2ccccc2)C1=O	95		3.4	0.0039			

Compound	inhibition [1] [%]	ID50 [2]	Ki [3] [nM]	ID50 [4] [mg/kg]	Inhibition (Rattus norvegicus) [%]	ID50 [5] [mg/kg]	inhibition [6] [%]
Cc1[nH]cnc1CN1CCN(c2cccc(Cl)c2)C1=O	87		0.5	0.00526			
Cc1[nH]cnc1CN1CCN(c2ccc(Cl)cc2)C1=O	29	Partially active	19				
O=C1N(Cc2c[nH]cn2)CCN1c1ccccc1	56	Partially active	4				
Cc1cc(C)cc(N2CCN(Cc3nc[nH]c3C)C2=O)c1	86		0.42	0.0034			
Cc1[nH]cnc1CN1CCN(c2cc(Cl)cc(Cl)c2)C1=O	93		0.038	0.0022			
CSc1cccc(N2CCN(Cc3nc[nH]c3C)C2=O)c1	88		1.6	0.0286			
Cc1[nH]cnc1CN1CCN(c2cccc(C(F)(F)F)c2)C1=O	39	Partially active	9.7				
CN1C2CCCC1CC(N1CCN(c3cccc(Cl)c3)C1=O)C2 (stereo in doubt; 37) [listing 2 of 2 here]	15	Partially active					
Cc1[nH]cnc1CN1CCN(c2ccccc2Cl)C1=O	5	Partially active	290				
CN1[C@@H]2CC[C@H]1C[C@@H](OC(=O)c1c[nH]c3ccccc13)C2				0.001			
O=C1N(c2cc(Cl)cc(Cl)c2)CCN1C1CN2CCC1CC2 (centres undefined)	76		1	0.0206			
CN1C2CCC1CC(N1CCN(c3cccc(Cl)c3)C1=O)C2 (stereo in doubt; 34) [listing 2 of 2 here]	0	Partially active					
CN1C2CCC1CC(N1CCN(c3ccccc3)C1=O)C2 (centres undefined)	56	Partially active	12				
COc1ccc(Cl)cc1N1CCN(C2CN3CCC2CC3)C1=O (centres undefined)	11	Partially active	40				
Cc1[nH]cnc1CN1CCN(c2cccc([N+](=O)[O-])c2)C1=O	95			0.054			
Cc1[nH]cnc1CN1CCN(c2cccc(F)c2)C1=O	84		3.7	0.0176			
CN1C2CCC1CC(NC(=O)N1CC(C)(C)c3ccccc31)C2 (centres undefined)	90.5		0.26	0.00089			
CN1C2CCCC1CC(N1CCN(c3cccc(Cl)c3)C1=O)C2 (stereo in doubt; 38) [listing 2 of 2 here]			360				
COc1ccc(Cl)cc1N1CCN(C2CC3CCC(C2)N3C)C1=O (centres undefined)	22	Partially active	400				
Cc1nc[nH]c1CN1CCN(c2cccc([N+](=O)[O-])c2)C1=O			6.6				
Cc1cccc(N2CCN(C3CN4CCC3CC4)C2=O)c1 (centres undefined)	75		4			0.0376	
CN1C2CCC1CC(N1CCN(c3cccc(Cl)c3)C1=O)C2 (stereo in doubt; 33) [listing 2 of 2 here]			25				
O=C1N(c2ccc(Cl)cc2)CCN1C1CN2CCC1CC2 (centres undefined)		Partially active	210				8
CN1C2CCCC1CC(N1CCN(c3ccccc3)C1=O)C2 (centres undefined)	22	Partially active	190				
